Data as given in the RNAGym collection of RNA variant scans (doi:10.1126/science.aae0568).
Fewer inactive variants are shown than the library holds.

B1: tRNA (parent)
chain: GUUCCGUUGGCGUAAUGGUAACGCGUCUCCCUCCUAAGGAGAAGACUGCGGGUUCGAGUCCCGUACGGAACG

Variants of: B1
Experiment: yeast fitness relative to wild type (ratio to wild type); higher = fitter; tRNA-Arg(CCU), competitive growth, 37 C, YPD
Procedure, shortened: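 For this measurement, the tRNA-Arg(CCU) gene was varied by chemical synthesis at a 3% per-site mutation rate across 69 sites, and each variant was placed at the native genomic locus in Saccharomyces cerevisiae. The pooled strains went through a 24-hour competition in YPD at 37°C in six parallel replicates, with amplicons from start and end populations read by 100-nucleotide paired-end sequencing. Darwinian fitness relative to wild type followed from the change in each genotype's frequency. Genotypes needed ≥ 100 starting reads, and estimates < 0.5 were set to 0.5.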

First: GUUCCGUUGGCGUAAAGGUAACGCGUCUCCCUCCUAAGGAGAAGACUGCGGGUUCGAGUGCCGUACAGAACG [U16A C60G G67A]
Second: GUUCCGUUGGCGUAAAGGUAACGCGUCUCCCUCCUAAGGAGAAGACUGCGGGUUAGAGUCCCGUACGGAACG [U16A C55A]
The yeast fitness of the first is lower: at most 0.5 for the first, 0.699 for the second.

GUUCCGUUGGCGUAAAGGUAACGCGUUUCCCUCCUAAAGAGAAGACUGCGGGUUCGAGUCCCGUACGGAACG [U16A C27U G38A] and GUUCCGUUGGCGUAAAGGUAACGCGUCUCCCUCGUAAGGAGAAGACAGCGGCUUCGAGUCCCGUACGGAACG [U16A C34G U47A G52C] cannot be ordered by yeast fitness: at most 0.5 for the first, at most 0.5 for the second.

Compared with GUUCCGUUGGCGUAAAAGUGAGGCGUCUCCCUCCUAAGGAGAAGACUGCGGGUUCGAGUCUCGUACGCAACG [U16A G17A A20G C22G C61U G68C], GUUCCGUUGGCGUAAAGGUAACGCGUCUCCCUCCUAAGGAGAAGACUGUGGGUUCGAGUCCCGUACAGAACG [U16A C49U G67A] is higher in yeast fitness: 0.559 for the first, 0.67 for the second.

First: GUUCCGUUGGCGUAAAGGUAACACGUCUCCCUACUAAGGAGAAGACUGCGGGUUCGAGUCCCGUGCGGAACG [U16A G23A C33A A65G]
Second: GUUCCGUUGGCGUAAAGGUAACGCGUCUCCCUCCUAAGGAGAAGACUACGGGUUCGAGUCCCGUACGGAACG [U16A G48A]
The yeast fitness of the first is lower: at most 0.5 for the first, 0.896 for the second.

GUUCCGUUGGCGUAAAGGUAACGCCUCUCCCUCCUAAGGCGAAGACUGUGGGUUCGAGUCCCGUACGGAACG [U16A G25C A40C C49U] and GUUCCGUUGGCGUAAAGGUAACCCGACUUCCUCCUAAGGAGUAGACUACGGGUUCGAGUCCCGUACAGAACG [U16A G23C U26A C29U A42U G48A G67A] cannot be ordered by yeast fitness: at most 0.5 for the first, at most 0.5 for the second.

GUUCCGUUGGCGUAAAGGUAACGCGUCUCCCUAAUAAGGAGAAGACUGCGGGUUCGAGUCCCGUACGGAACG [U16A C33A C34A] and GUUCCGUUGGCGUAAAGGUAACGCCUCUCCCUCCUAAGGAGAAGACUACGGGUUCGAGACCCGUACGGAACG [U16A G25C G48A U59A] cannot be ordered by yeast fitness: at most 0.5 for the first, at most 0.5 for the second.

GUUCCGUUGGCGUAAAGGUAACGCAUCUCCCUCCUAAGGAGAAGACUGAGGGUUCGAGUCCCGUACGGAACG [U16A G25A C49A] and GUUCCGUUGGCGUAAAGGUAACGCGUCUCCCUCCUAAGGAGAAGACUGCGGGUUGGAGUCUCGUACGGAACG [U16A C55G C61U] cannot be ordered by yeast fitness: at most 0.5 for the first, at most 0.5 for the second.

GUUCCGUUGGCGUAAAGGUAACCCGUCUUCGUCCUAAGGAGAAGACUGCGGGUUCGAGUCCCGUACGGAACG [U16A G23C C29U C31G] and GUUCCGUUGGCGUAAAGGUAACGCGUCUCCCUCCUAAGGAGAAGACUGUGGAUUCGAGUACCGUACGGAACG [U16A C49U G52A C60A] cannot be ordered by yeast fitness: at most 0.5 for the first, at most 0.5 for the second.

Compared with GUUCCGUUGGCGUAAAAGUAACGCGUCUCCCUCCUAAGGAGAAGACUGCGGGUUCGAGUCCCGUAGGGAUCG [U16A G17A C66G A70U], GUUCCGUUGGCGUAAAGGUAACGCGUCUCCCUGCUAAGGAGAAGACUGAGGGUUCGAGUCCCGUACGGAACG [U16A C33G C49A] is lower in yeast fitness: 0.634 for the first, 0.537 for the second.

First: GUUCCGUUGGCGUAAAGGUAACGCGUCUCCAUCCUAAGGAGAAGACUGCGGGUUCGAGUCCCGUACUGAACG [U16A C31A G67U]
Second: GUUCCGUUGGCGUAAAGGUAACGCGUCUCCCUCCUAAGGAGAAGAGUGCGGGUUCGAGUCCCGUACGGAACG [U16A C46G]
The yeast fitness of the first is lower: at most 0.5 for the first, 0.951 for the second.

Compared with GUUCCGUUGGCGUAAAGGUAACGCGUCUCCAUCCUAAGGAGAAGACUGCGAGUUCGAGUCCCGUACGGAACG [U16A C31A G51A], GUUCCGUUGGCGUAAAGGUAACGCGUCUCCCUCCUAAGGAGAAGACUGCGGGUUCGAGUACCGUACCGAACG [U16A C60A G67C] is lower in yeast fitness: 0.552 for the first, at most 0.5 for the second.

GUUCCGUUGGCGUAAAGGUAACGCGUCUCCCUCCUAACGAGAAGACUGCGGGUUCGAGUCUCGCACGGAACG [U16A G38C C61U U64C] and GUUCCGUUGGCGUAAAGGUAACGUGUCUCCCUCCUAAGGAGAACACUGCGGGUUCGAGUCUCGUAUGGAACG [U16A C24U G44C C61U C66U] cannot be ordered by yeast fitness: at most 0.5 for the first, at most 0.5 for the second.

Compared with GUUCCGUUGGCGUAAAGGUAACGCGUCUUCCUCCUAAGGAGAAGACUGCGGGUUCGAGUCCCGUACGGAACG [U16A C29U], GUUCCGUUGGCGUAAAGGUAACGCGUCUCGCUCCUAAGGAGAAGACUGCGGGUUCGUGUCCCGUACGGAACG [U16A C30G A57U] is lower in yeast fitness: 0.775 for the first, at most 0.5 for the second.

GUUCCGUUGGCGUAAAGGUAACGCGUCUCCCUCCUAAGAAGAAGACUACGGGUUCGAGUCCCAUCCGGAACG [U16A G39A G48A G63A A65C] and GUUCCGUUGGCGUAAAGGUAACGCGUCUGUCUCCUAAGGUGAAGACUGCGGGUUCGAGUCCCGUACGGAGCG [U16A C29G C30U A40U A70G] cannot be ordered by yeast fitness: at most 0.5 for the first, at most 0.5 for the second.

Going from GUUCCGUUGGCGUAAAGGUAACGCGUCUCCCUCUUAAGGAGAAGACUGCGGGUUCGAGUCCCGUACGGAACG [U16A C34U] to GUUCCGUUGGCGUAAAGGUAACGCGUCUCCCUCAUAAGGUGAAGACUGCGGGUUCGAGUCCCGUACGGAACG [U16A C34A A40U], the yeast fitness falls from 0.663 to at most 0.5.

Compared with GUUCCGUUGGCGUAAAGCUAACGCGUCUCCCUCCUAAGGAGAAGACUCCGGGUUCGAGUCCCGUACGGAACG [U16A G18C G48C], GUUCCGUUGGCGUAAAGGUAACGCGUCUCGCUCCUAAGGAGAACACUGCGGGUUCGAGUCCCGUCCGGAACG [U16A C30G G44C A65C] is lower in yeast fitness: 0.646 for the first, at most 0.5 for the second.

First: GUUCCGUUGGCGUAAAGGUAACGCGUCUCCCUCCUAAGGAGAAGACUGUGGGUUCGAGUCCCGUACGGUACG [U16A C49U A69U]
Second: GUUCCGUUGGCGUAAAGGUAACGCGUCUCCCUCCUAAGCAGAAGACUGCGGGUCUGAGUCCCGUACGGAACG [U16A G39C U54C C55U]
The yeast fitness of the first is higher: 0.647 for the first, at most 0.5 for the second.

Going from GUUCCGUUGGCGUAAAGGUAACGCGUGUCCCUCCUAAGGAGAAGACUGCGGGUUCGAGUCCCGUCCGGAACG [U16A C27G A65C] to GUUCCGUUGGCGUAAAGGUAACGCGUCUCCCUCCUAAGGAGAAGACUGCGGGUUCGAGUCCAGUACGGAACG [U16A C62A], the yeast fitness rises from 0.585 to 0.786.

GUUCCGUUGGCGUAAAGGUAACGCGUCUCCCUCCUAAGGAGAAGACUGCGGGUUUGAGACCCGUCCGGAACG [U16A C55U U59A A65C] and GUUCCGUUGGCGUAAAGGUAACGCGUGUCCCUCCUUAGGAGAAGACUGCGGGUUCGAGUCCCGUACGGAACG [U16A C27G A36U] cannot be ordered by yeast fitness: at most 0.5 for the first, at most 0.5 for the second.
